Assay results reported in ChEMBL document CHEMBL3826951, “Discovery of Benzocycloalkane Derivatives Efficiently Blocking Bacterial Virulence for the Treatment of Methicillin-Resistant S. aureus (MRSA) Infections by Targeting Diapophytoene Desaturase (CrtN)” (J Med Chem, 2016).
Activity calls are given as the source filed them. The rule behind the calls is not given here.

What was measured:
[1] = target: T1, 4,4'-diapophytoene desaturase (4,4'-diaponeurosporene-forming) (Staphylococcus aureus (strain Newman), UniProt O07855); assay: Inhibition of diapophytoene desaturase in Staphylococcus aureus Newman assessed as reduction in staphyloxanthin pigment formation after 48 hrs by spectrophotometry; set-up: species or system Staphylococcus aureus subsp. aureus str. Newman
T1 sequence (O07855 whole entry): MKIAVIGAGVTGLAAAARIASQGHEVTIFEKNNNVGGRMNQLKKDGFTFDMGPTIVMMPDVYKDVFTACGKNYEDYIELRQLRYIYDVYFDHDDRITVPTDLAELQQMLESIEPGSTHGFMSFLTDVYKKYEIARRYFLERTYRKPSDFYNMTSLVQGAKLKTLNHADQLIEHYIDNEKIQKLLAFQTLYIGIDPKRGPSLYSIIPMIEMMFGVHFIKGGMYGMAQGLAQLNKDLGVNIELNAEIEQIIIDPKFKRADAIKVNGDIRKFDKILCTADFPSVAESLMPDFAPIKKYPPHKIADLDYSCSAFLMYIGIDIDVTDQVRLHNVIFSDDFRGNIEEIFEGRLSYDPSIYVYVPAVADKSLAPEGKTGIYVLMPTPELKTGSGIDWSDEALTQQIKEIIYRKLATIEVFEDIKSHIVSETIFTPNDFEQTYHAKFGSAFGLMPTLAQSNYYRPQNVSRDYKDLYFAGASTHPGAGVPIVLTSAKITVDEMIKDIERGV

Staphylococcus aureus [2] = assay: Sensitization of methicillin-resistant Staphylococcus aureus USA300 LAC to human whole blood assessed as cell survival at 1 uM after 6 hrs by serial dilution method (reference value: 12.17%); format: functional; conditions: LAC USA300, 6 h
[3] = Aqueous solubility of the compound in water after 24 hrs by HPLC method; format: physicochemical
Summary of the method: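 Excess solid stirred in pure water for 24 h, then filtered. Filtrate analysed by HPLC (10 µL injection). Concentration read against a calibration curve of peak area versus concentration, built from methanol solutions at 50–800 µg/mL.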

Staphylococcus aureus [4] = assay: (§1) Attenuation of methicillin-resistant Staphylococcus aureus USA400 MW2 virulence in BALB/c mouse systemic infection model assessed as decrease in bacterial burden in liver at 50 mg/kg, ip administered every 12 hrs for 108 hrs followed by bacterial challenge after first 12 hrs of compound dosing measured 5 days post infection; format: functional
Summary of the method: (§2)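 Female BALB/c mice, 6-8 weeks old. Dosed ip every 12 h for 108 h. Challenged with 100 µL at 12 h: 1.6 × 10^8 CFU Mu50 or 4 × 10^7 CFU USA400 MW2. Sacrificed 5 days post-infection. Livers and kidneys homogenised in PBS/0.1% Triton X-100, serially plated on TSA, CFU counted; two-tailed Mann-Whitney.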

Staphylococcus aureus [5] = assay: Sensitization of methicillin-resistant Staphylococcus aureus Mu 50 to H2O2-induced killing assessed as cell survival at 1 uM pre-incubated for 24 hrs before H2O2 exposure for 30 mins by serial dilution method (reference value: 30.67%); format: functional; conditions: Mu50
Staphylococcus aureus [6] = assay: Effect on Staphylococcus aureus Newman growth at 0.2 mM after overnight incubation by plate reader method; format: organism-based; conditions: 200 µM
Summary of the method: (§3)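 DMSO stock (20 mM) diluted in TSB to final 0.2 or 0.05 mM, overlaid with paraffin, pre-warmed 4 h at 37 °C. Overnight cultures adjusted to OD600 ~1.0 and inoculated to final OD600 ≈ 0.05. DMSO-matched growth controls. Incubated overnight at 37 °C; OD600 read every 30 min.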

Staphylococcus aureus [7] = assay: Effect on methicillin-resistant Staphylococcus aureus USA400 MW2 growth at 0.05 mM after overnight incubation by plate reader method; format: organism-based; conditions: 50 µM; summary of the method: as §3
Staphylococcus aureus [8] = assay: as §1, with “survival” for “burden”, “kidney” for “liver”; format: functional; summary of the method: as §2
Trichophyton rubrum = assay: Antifungal activity against naftifine-sensitive Trichophyton rubrum after 7 days by serial dilution method; format: functional
Summary of the method: (§4)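 Broth serial dilution in 96-well plates per NCCLS recommendations. Medium: RPMI 1640 buffered with 0.165 M MOPS. Fungi were ATCC strains or clinical isolates.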

Staphylococcus aureus [9] = assay: as §1, with “survival” for “burden”, “kidney” for “liver”, “200” for “50”; format: functional; summary of the method: as §2
[10] = tested on: Trichophyton mentagrophytes; assay: Antifungal activity against naftifine-sensitive Trichophyton mentagrophytes after 7 days by serial dilution method; format: functional; summary of the method: as §4
Staphylococcus aureus [11] = assay: Sensitization of Staphylococcus aureus Newman to H2O2-induced killing assessed as cell survival at 1 uM pre-incubated for 24 hrs before H2O2 exposure for 30 mins by serial dilution method (reference value: 30.43%); format: functional
Staphylococcus aureus [12] = assay: Sensitization of methicillin-resistant Staphylococcus aureus USA400 MW2 to H2O2-induced killing assessed as cell survival at 1 uM pre-incubated for 24 hrs before H2O2 exposure for 30 mins by serial dilution method (reference value: 14.17%); format: functional
Staphylococcus aureus [13] = assay: Sensitization of methicillin-resistant Staphylococcus aureus USA300 LAC to H2O2-induced killing assessed as cell survival at 1 uM pre-incubated for 24 hrs before H2O2 exposure for 30 mins by serial dilution method (reference value: 15.83%); format: functional
[14] = target: T2, 4,4'-diapophytoene desaturase (4,4'-diaponeurosporene-forming) (Staphylococcus aureus (strain Newman)) (UniProt O07855); assay: Inhibition of diapophytoene desaturase in Staphylococcus aureus Newman assessed as 4,4'-diapophytoene formation by HPLC method; conditions: Staphylococcus aureus subsp. aureus str. Newman
T2 sequence (whole entry): T1 sequence (O07855 whole entry)

Staphylococcus aureus [15] = assay: as §1, with “Mu 50” for “USA400 MW2”, “survival” for “burden”; format: functional, Mu50; summary of the method: as §2
Staphylococcus aureus [16] = assay: as §1, with “of” for “of methicillin-resistant”, “Newman” for “USA400 MW2”, “survival” for “burden”, “kidney” for “liver”; format: functional
Summary of the method: (§5)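 Abscess model in female BALB/c mice, 6-8 weeks old. Dosed ip every 12 h for 108 h; retro-orbital challenge with 1 × 10^7 CFU Newman in 100 µL at 12 h. Sacrificed day 5. Kidneys and hearts homogenised in PBS plus 0.1% Triton X-100 and plated on TSA for CFU. n = 13; two-tailed Mann-Whitney.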

Staphylococcus aureus [17] = assay: as §1, with “Mu 50” for “USA400 MW2”, “survival” for “burden”, “kidney” for “liver”; format: functional, Mu50; summary of the method: as §2
Staphylococcus aureus [18] = assay: as §1, with “of” for “of methicillin-resistant”, “Newman” for “USA400 MW2”, “survival” for “burden”, “heart” for “liver”; format: functional; summary of the method: as §5
Staphylococcus aureus [19] = assay: Sensitization of methicillin-resistant Staphylococcus aureus USA400 MW2 to human whole blood assessed as cell survival at 1 uM after 6 hrs by serial dilution method (reference value: 10.8%); format: functional; conditions: MW2 USA400, 6 h
Staphylococcus aureus [20] = assay: Sensitization of methicillin-resistant Staphylococcus aureus Mu 50 to human whole blood assessed as cell survival at 1 uM after 6 hrs by serial dilution method (reference value: 16.11%); format: functional; conditions: Mu50, 6 h
Staphylococcus aureus [21] = assay: Effect on methicillin-resistant Staphylococcus aureus USA300 LAC growth at 0.2 mM after overnight incubation by plate reader method; format: organism-based; conditions: 200 µM; summary of the method: as §3
Staphylococcus aureus [22] = assay: Effect on methicillin-resistant Staphylococcus aureus Mu 50 growth at 0.05 mM after overnight incubation by plate reader method; format: organism-based, Mu50; conditions: 50 µM; summary of the method: as §3
Staphylococcus aureus [23] = assay: Sensitization of Staphylococcus aureus Newman to human whole blood assessed as cell survival at 1 uM after 6 hrs by serial dilution method (reference value: 26.67%); format: functional
Staphylococcus aureus [24] = assay: Attenuation of Staphylococcus aureus Newman virulence in BALB/c mouse lethal infection model assessed as mouse survival administered ip every 12 hrs for 108 hrs followed by 2 x 10^7 CFU bacterial challenge after first 12 hrs of compound dosing measured 8 days post challenge; format: functional
Summary of the method: (§6)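 Female BALB/c mice, 6-8 weeks old, kept specific pathogen-free. Dosed ip at 50 or 200 mg/kg every 12 h for 108 h (4.5 d). Challenged 12 h after the first dose with 2 × 10^7 CFU S. aureus Newman. Mortality followed; n = 15; log-rank test.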

Staphylococcus aureus [25] = assay: as §1, with “Mu 50” for “USA400 MW2”, “survival” for “burden”, “kidney” for “liver”, “200” for “50”; format: functional, Mu50; summary of the method: as §2
Trichophyton verrucosum = assay: Antifungal activity against naftifine-sensitive Trichophyton verrucosum after 7 days by serial dilution method; format: functional; summary of the method: as §4
Nannizzia gypsea = assay: Antifungal activity against naftifine-sensitive Microsporum gypseum after 7 days by serial dilution method; format: functional; summary of the method: as §4
Staphylococcus aureus [26] = assay: Attenuation of Staphylococcus aureus Newman virulence in BALB/c mouse lethal infection model assessed as mouse survival administered ip every 12 hrs for 108 hrs followed by 2 x 10^7 CFU bacterial challenge after first 12 hrs of compound dosing measured 4 days post challenge; format: functional; summary of the method: as §6

CN(C/C=C/c1cccc([N+](=O)[O-])c1)Cc1ccc2c(c1)CCCCC2
IC50 [1]: > 1000 nM

C/C=C/CN(C)Cc1ccc2c(c1)CCCCC2
IC50 [1]: > 50000 nM

CN(C/C=C/c1ccccc1)Cc1ccc2c(c1)CCCC2
IC50 [1]: 603 nM

CN(CCCc1ccccc1)Cc1ccc2c(c1)CCCCC2
IC50 [1]: > 10000 nM

C(=C\c1ccccc1)/COCc1ccc2c(c1)CCCCC2
IC50 [1]: > 20000 nM

CN(C/C=C/c1ccc(F)cc1)Cc1ccc2c(c1)CCCCC2
IC50 [1]: 39.4 nM

c1ccc(CCCOCc2ccc3c(c2)CCCCC3)cc1
IC50 [1]: > 20000 nM

Cc1cccc(/C=C/CN(C)Cc2ccc3c(c2)CCCCC3)c1
IC50 [1]: 770 nM

CN(C/C=C/C=C/c1ccccc1)Cc1ccc2c(c1)CCCCC2
IC50 [1]: 12.2 nM

C(/C=C/c1ccccc1)=C\COCc1ccc2c(c1)CCCCC2
IC50 [1]: > 20000 nM

CN(C/C=C/c1ccco1)Cc1ccc2c(c1)CCCCC2
IC50 [1]: > 2500 nM

CN(C/C=C/c1ccc(C(F)(F)F)cc1)Cc1ccc2c(c1)CCCCC2
IC50 [1]: 10 nM

CN(C/C=C/c1ccc([N+](=O)[O-])cc1)Cc1ccc2c(c1)CCCCC2
IC50 [1]: 12.4 nM

CCN(C/C=C/c1ccccc1)Cc1ccc2c(c1)CCCCC2
IC50 [1]: > 1250 nM

CN(C/C=C/Cc1ccccc1)Cc1ccc2c(c1)CCCCC2
IC50 [1]: > 10000 nM

COc1ccc(/C=C/CN(C)Cc2ccc3c(c2)CCCCC3)cc1.Cl
survival at 1 µM (Staphylococcus aureus [2]): 0.95%
solubility at 24 h [3]: 4240 µg/mL
Activity (Staphylococcus aureus [4]): 3.87 log10CFU
survival at 1 µM (Staphylococcus aureus [5]): 4.44%
Activity (Staphylococcus aureus [6]): Non-toxic
Activity (Staphylococcus aureus [7]): Non-toxic
Activity (Staphylococcus aureus [8]): 99.5%
MIC=<80 (Trichophyton rubrum): 8 µg/mL
Activity (Staphylococcus aureus [9]): 99.5%
MIC=<80 [10]: 8 µg/mL
survival at 1 µM (Staphylococcus aureus [11]): 0.83%
survival at 1 µM (Staphylococcus aureus [12]): 0.96%
survival at 1 µM (Staphylococcus aureus [13]): 0.98%
inhibition [14]: Active
Activity (Staphylococcus aureus [15]): 2.44 log10CFU
Activity (Staphylococcus aureus [16]): 1.17 log10CFU
Activity (Staphylococcus aureus [17]): 0.99 log10CFU
Activity (Staphylococcus aureus [18]): 1.62 log10CFU
survival at 1 µM (Staphylococcus aureus [19]): 0.2%
survival at 1 µM (Staphylococcus aureus [20]): 0.4%
Activity (Staphylococcus aureus [21]): Non-toxic
Activity (Staphylococcus aureus [22]): Non-toxic
survival at 1 µM (Staphylococcus aureus [23]): 1.83%
Survival (Staphylococcus aureus [24]): >60%
Activity (Staphylococcus aureus [25]): 2.27 log10CFU
MIC=<80 (Trichophyton verrucosum): 8 µg/mL
MIC=<80 (Nannizzia gypsea): 16 µg/mL
Survival (Staphylococcus aureus [26]): 83%

CN(C/C=C/c1ccc([N+](=O)[O-])cc1)Cc1ccc2c(c1)CCCC2
IC50 [1]: 94.5 nM

CN(C/C=C/c1ccc(Cl)cc1)Cc1ccc2c(c1)CCCC2
IC50 [1]: 12.8 nM

CN(CC#Cc1ccccc1)Cc1ccc2c(c1)CCCCC2
IC50 [1]: > 1250 nM
